Assay outcomes from PubChem BioAssay.
Shown are actives, neighbours in structure and some others; about 0.92% of the full set was active somewhere.
RAD54 branch: blocks human RAD54 Holliday junction branch migration. FAM/BHQ fluorescence. inhibition, % at 10.4 µM. 360,000 compounds, 0.14% hits. AID 602329;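 active = mean normalized replicate activity at least 40 and at least half of replicates scoring 40 or more; inconclusive = only one of the two criteria met; inactive = mean below 40 and under half of replicates reaching 40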;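 also: 0% = median of neutral control wells and 100% = median of positive control wells; inhibitors cause a drop in the FAM fluorescence signal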
Target sequence (Q92698 whole entry, looked up): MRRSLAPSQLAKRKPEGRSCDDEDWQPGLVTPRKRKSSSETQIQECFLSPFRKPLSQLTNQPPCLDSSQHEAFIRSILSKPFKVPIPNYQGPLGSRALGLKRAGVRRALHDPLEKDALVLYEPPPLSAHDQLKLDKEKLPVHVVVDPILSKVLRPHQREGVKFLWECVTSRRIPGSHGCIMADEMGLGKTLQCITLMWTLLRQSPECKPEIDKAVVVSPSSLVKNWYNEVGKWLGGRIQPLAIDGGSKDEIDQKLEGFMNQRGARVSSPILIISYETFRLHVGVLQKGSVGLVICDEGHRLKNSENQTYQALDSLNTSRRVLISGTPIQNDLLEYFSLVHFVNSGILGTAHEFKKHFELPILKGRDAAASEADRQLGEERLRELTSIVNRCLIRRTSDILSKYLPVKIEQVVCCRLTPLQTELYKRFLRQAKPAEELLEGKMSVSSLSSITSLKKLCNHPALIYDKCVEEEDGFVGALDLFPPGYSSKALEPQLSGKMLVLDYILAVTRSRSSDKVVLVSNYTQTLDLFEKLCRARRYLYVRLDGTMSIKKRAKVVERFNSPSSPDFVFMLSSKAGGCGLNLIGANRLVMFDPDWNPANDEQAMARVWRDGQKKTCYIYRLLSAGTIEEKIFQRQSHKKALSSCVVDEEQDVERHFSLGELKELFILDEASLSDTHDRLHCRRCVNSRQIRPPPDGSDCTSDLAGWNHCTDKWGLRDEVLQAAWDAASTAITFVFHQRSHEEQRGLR
MLL AF4-AF9 inh: MLL-AF4/AF9 protein interaction inhibition; P42568; AlphaScreen, biotin-AF4 peptide binding to FLAG-AF9; inhibition, % at 10 µM; 350,000 compounds, 0.47% hits; AID 651704;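 active = every replicate reaching a set inhibition limit, whatever the replicate mean, cut at about 25% in these data; inconclusive = mean inhibition reaches that limit but some replicates miss it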;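 also: 0% = plate neutral control median and 100% = total signal loss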
N-glyco inh: blocks N-linked glycosylation in D54 reporter cells | 360,000 compounds, 0.23% hits | reporter increase, % at 12.5 µM | D54 ERlucT glycosylation luciferase reporter, 24 h; percent of 100 nM tunicamycin response;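 active = mean luciferase reporter signal, scaled so untreated is 0 and the glycosylation-blocking control 100, at or above a set limit in every replicate; inconclusive = mean reaches the limit but not every replicate does; inactive = mean below the limit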;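 also: luciferase carries N-glycosylation sites so blocking glycosylation raises the light; 0% = median of neutral control wells and 100% = median of 100 nM tunicamycin wells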
RAD52 inh: RAD52 (human) annealing inhibition; P43351; inhibition, % at 18.7 µM; recombinant RAD52 DNA annealing, FRET fluorescence; 360,000 compounds, 0.46% hits;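 active = every replicate showing at least 50% inhibition; inconclusive = mean inhibition at least 50% but not in every replicate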
FN deposition inh: fibronectin deposition inhibition | AH1F fibroblasts, Alexa488-fibronectin deposition fluorescence, overnight | inhibition, % at 12.6 µM | 350,000 compounds, 0.086% hits;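 active = mean inhibition across replicates of 30% or more, regardless of how many single replicates reach that level; inconclusive = mean under 30% yet at least half of replicates reach 30%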;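 also: positive control wells lacked labelled fibronectin entirely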
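Assay system: AH1F fibroblast monolayer, labelled fibronectin deposition. Amount: 10000 cells per well. Also added: labelled fibronectin 24 nM. Compound: single-point pinned compound. Incubation: cell attachment 1 h, compound and FN exposure overnight. Detection: fluorescence after three HBSS washes, excitation 485 nm, emission 525 nm. Read-out: inhibition of fibronectin deposition signal.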
Rad54 DNA ctr: binds DNA, flagging false Rad54 inhibitor hits; 460 compounds, 8% hits; shares compounds with RAD54 branch; Acridine orange-DNA displacement, fluorescence polarization, 20 min; AC50, µM (series often up to 35 µM), for inactives: at the highest dose activity change, negative = DNA binding;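 active = signal drop giving an AC50 within twice the top valid tested concentration of each sample, actives reach about 35 µM in these data; inactive = activity opposite to expected, plus the rest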;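 also: polarization loss reports compound binding to salmon sperm DNA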
* hit, by the source's call; i = inactive; ? = inconclusive; . = not tested or not shown.

SMILES	RAD54 branch	MLL AF4-AF9 inh	N-glyco inh	RAD52 inh	FN deposition inh	Rad54 DNA ctr
COc1ncnc2c1sc1nc(-c3ccccc3)c3c(c12)CCCC3	.	.	-4	.	-5	.
Cc1cc(C)c2nc(C)cc(Nc3ccc(C(=O)NCCO)cc3)c2c1	50*	-1	3	6	6	-22%
CC(=O)Nc1ccc2cc3ccc(NC(C)=O)cc3nc2c1	51*	-6	36*	-101	-18	4%
COc1ccc(CCNC(=O)c2cc(-c3ccco3)nc3ccccc23)cc1	.	-2	.	2	-1	.
CC(C)N=C(N)N=C(N)Nc1ccc(Cl)cc1	7	-5	0	-10	-1	.
Cc1ccc(C(C(=O)NC(C)(C)C)N(CCCN2CCOCC2)C(=O)c2ccc(-c3ccccc3)[nH]2)o1 (centres undefined)	.	2	2	0	.	.
CC(C)NC(=O)Nc1cccc2c1O[C@@H](CN(C)C)[C@@H](C)CN(C)C2=O	.	.	.	.	-18	.
CCN(CC)S(=O)(=O)c1ccc(Cl)c(C(=O)Nc2nnc(C)s2)c1	?	.	0	.	0	-8%
COc1cccc(C2=NOC(C(=O)NCc3ccccc3)C2)c1 (centres undefined)	-1	.	?	.	6	.
O=S(=O)(N[C@@H]1CC[C@H](CCn2cc(C3(O)CCCC3)nn2)O[C@H]1CO)c1ccc(Cl)cc1	-6	0	.	-40	.	.
COc1ccc(/C=C/c2cccc[n+]2C)c(O)c1	1	-15	-1	-2	-7	.
CC(CCCN1CCCC1)Nc1ccnc2cc(Cl)ccc12 (centres undefined)	55*	14	-5	51*	.	-15%
CCc1nc(Nc2ccncc2)c2oc3ccccc3c2n1	66*	.	-4	.	.	-19%
O=C1c2cccc3cccc(c23)C(=O)N1CCCn1ccnc1	51*	4	5	33	1	-14%
CCCNC(=O)C[C@H]1C[C@@H]2c3cc(NC(=O)C4CCC4)ccc3O[C@@H]2[C@H](CO)O1	-9	1	.	-8	5	.
O=C(N[C@@H]1CC[C@@H](CCn2cc(C3(O)CCCC3)nn2)O[C@H]1CO)c1ccccc1F	-2	-2	.	5	1	.
CN(C)c1cc(NC(=O)CNC(C)(C)C)c2ccccc2n1	76*	.	6	28	3	-11%
CCCCN(C)CCNC(=O)c1cc2c(-c3cccc(OC)c3)nn(C)c2s1	72*	4	-1	65*	-3	-16%
Cc1ccc2nc3c(c(Nc4ccc5c(c4)OCCO5)c2c1)CCC3	61*	22	1	47	-2	-3%
COc1ccc2c3c(n(C)c2c1)[C@H](CO)N(C(=O)Nc1ccc(F)cc1)CC31CN(C(=O)Nc2c(C)noc2C)C1	.	3	.	-2	.	.
Cn1c(C(=O)NCCCN2CCOCC2)cc2c(=O)n(C)c3ccccc3c21	?	-4	7	15	6	-20%
CN(C)CCCN(C(=O)c1ccc(C(=O)c2ccccc2)cc1)c1nc2ccc(F)cc2s1	13	17	-3	49	3	.
CCOc1ccc(NC(=O)c2ccccc2NC(=O)CN2CCCCCC2)cc1	4	0	-11	-5	-13	.
CN(C)CCSc1nc(N)c2c3c(sc2n1)CN(C)CC3	75*	.	-4	.	.	-13%
CCN(CC)CCNc1cc(C)c(C#N)c2nc3ccccc3n12	27	-1	7	-84	6	.
SMILES	RAD54 branch	MLL AF4-AF9 inh	N-glyco inh	RAD52 inh	FN deposition inh	Rad54 DNA ctr
CN(C)CC(=O)N1[C@@H]2c3ccc(-c4ccccc4)c(=O)n3C[C@H]1[C@H](CO)[C@H]2C(=O)N1CCCCC1	10	-2	.	1	.	.
Cc1ccc2nc(C)c3c(c2c1)N(c1ccc(F)cc1)CC3	?	.	5	41	13	-14%
N#C[C@H]1[C@H](c2ccccc2)[C@@H](CO)N1C(=O)c1ccc2c(c1)OCO2	-14	-2	.	-2	-13	.
CN1CCN(C2Cc3ccc(F)cc3Sc3cc(F)c(Cl)cc32)CC1 (centres undefined)	27	12	-2	44	8	.
CCN(CC)CCN(C(=O)c1ccc2ncsc2c1)c1nc2cc3c(cc2s1)OCO3	?	5	-1	9	.	-5%
CCNC(=S)N1CCN(c2ccc([N+](=O)[O-])cc2)CC1	1	.	0	.	.	.
O=C(Nc1ccc(C2=NCCN2)cc1)c1ccc(C(=O)Nc2ccc(C3=NCCN3)cc2)c(Cl)c1	?	21	1	73*	-6	-6%
COc1ccc2c3c(n(C)c2c1)[C@H](CO)N(S(C)(=O)=O)CC31CN(C(=O)C2CCC2)C1	.	1	.	10	.	.
CCn1cc(C(=O)NCCN(C)C)c(=O)c2cc(F)c(N3CCN(C)CC3)cc21	59*	0	5	-28	6	-13%
COc1cccc(S(=O)(=O)N2[C@@H]3CNC[C@H]2C3c2ccc(-c3cccc(C)c3)cc2)c1 (some centres undefined)	.	-15	.	41	0	.
Cc1ccc2oc(=O)c3cc(C(=O)NCCCN4C(C)CCCC4C)sc3c2c1 (centres undefined)	54*	0	2	-42	2	-18%
Cc1c(Cl)ccc(S(=O)(=O)NCCCn2ccnc2)c1Cl	?	3	0	0	-3	-9%
O=C(COc1ccc2c(c1)oc(=O)c1ccccc12)NCCCN1CCOCC1	?	-4	5	18	0	i
COc1ccc(C(CCN2CCCC(C)C2)c2c(OC)cc(OC)c3c(C)cc(=O)oc23)cc1 (centres undefined)	13	.	-4	.	-8	.
O=c1c2ccccc2oc2ccc(NCCCN3CCOCC3)cc12	?	10	-5	-4	-13	18%
CCCc1nc2c(=O)n(C)c(=O)nc-2n(C)n1	74*	-4	-20	35	5	-16%
COc1cc(NC(C)CCCNC(C)C)c2ncccc2c1OC (centres undefined)	-13	3	5	-37	1	.
CCn1c(=O)c2cc(C(=O)NCCN(C)C)sc2c2ccccc21	53*	0	16	26	5	-10%
c1ccc2c(c1)[nH]c1c(N3CCN(C4CCCCC4)CC3)ncnc12	?	.	2	.	11	4%
O=C(C[C@@H]1CC[C@@H](NC(=O)c2ccncc2)[C@@H](CO)O1)NCC1CC1	1	-5	.	-9	-1	.
O=C(C[C@@H]1CC[C@@H]2[C@H](COC[C@@H](O)CN2CC2CCOCC2)O1)NCC1CCCCC1	-7	-2	.	2	0	.
Cc1ccc(OCC(=O)Nc2cccc(-c3nnc(-c4ccccc4)o3)c2)c(C)c1	?	.	-1	.	5	7%
CCN1CCCC1CNC(=O)c1cc2c(-c3cccc(OC)c3)nn(C)c2s1 (centres undefined)	50*	.	1	.	1	-9%
C[C@@H]1CCCCO[C@@H](CN(C)Cc2ccc(C(=O)Nc3ccccc3N)cc2)[C@@H](C)CN([C@H](C)CO)C(=O)c2cc(NS(=O)(=O)c3ccccc3)ccc2O1	.	-3	.	-13	-4	.
